Shown are actives, neighbours in structure and some others; about 4.1% of the full set was active somewhere.
XBP1 UPR activ = activators of adaptive XBP1 UPR arm, primary screen, cell-based, CHO-XBP1 luciferase reporter, luminescence, uHTS; IRE1-XBP1 UPR activation; percent of tunicamycin response, DMSO as zero; 0.33% of 330,000 active; activation, % at 20 µM; AID 463104, 2010;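 active = versus positive control, 20 µM dose yields 30% or more activation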;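 also: 100% = tunicamycin at 10 µg/mL and 0% = DMSO only wells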
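Material: CHO cell line with stable XBP1 luciferase reporter; schedule: 16-18 h cell attachment at 37 °C, then 6 h compound exposure; signal: glow luminescence from Steady-Glo reagent; medium: serum-containing F12 medium, 10% FBS; benchmarks: tunicamycin 10 µg/mL and vehicle-only wells; read-out: percent activation relative to tunicamycin reference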
Apaf-1 inh = inhibitors of human Apaf-1 apoptosome, primary screen, biochemical, DEVD-Rh110 fluorescence, uHTS. Apoptotic protease-activating factor 1 (Homo sapiens), O14727. reconstituted apoptosome caspase-3 activity. inhibition, % at 20 µM. 0.71% of 330,000 active. AID 489030, 2010; active = inhibition of at least 40% at 20 µM;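 also: plate controls were DMSO wells for no effect and DEVD-CHO caspase inhibitor wells for full effect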
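System – cell-free apoptosome with Apaf-1, procaspase-3 and caspase-9 · Buffer or medium – pH 7.5 Hepes buffer with CHAPS, BSA, DTT · Also added – cytochrome c with DEVD-Rh110 · Times – 30 min compound preincubation, 50 min activation, room temperature · Technique – Rh110 fluorescence intensity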
Mdm2 MdmX PPI = inhibitors of human Mdm2-MdmX association, primary screen, cell-based, luminescence, split luciferase, SaOS-2, uHTS; Protein Mdm4 (Homo sapiens) + E3 ubiquitin-protein ligase Mdm2 (Homo sapiens), …; 3% of 330,000 active; SaOS-2 split-luciferase Mdm2/MdmX complementation; inhibition, % at 8 µM;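 active = inhibition of at least 50% at 8 µM in the primary screen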
CHOP UPR activ = activators of apoptotic CHOP UPR arm, primary screen, cell-based, CHO-CHOP luciferase reporter, luminescence, uHTS. UPR activation; percent of tunicamycin response over DMSO baseline. activation, % at 10 µM. 0.34% of 330,000 active. AID 449763, 2010;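 active = at 10 µM dose, activation of 40% or more, normalized to positive control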;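 also: 100% = tunicamycin at 10 µg/mL and 0% = DMSO alone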
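measured by = luciferase luminescence | assay system = CHO-CHOP cells, stable luciferase reporter of PERK-eIF2a-CHOP signalling | amount = 500 reporter cells seeded per well | timing = 6 h compound exposure at 37 °C after overnight seeding | controls = positive tunicamycin 10 µg/mL, negative DMSO alone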
UBC13 polyUb = UBC13 polyubiquitin chain formation inhibitors, primary screen, biochemical, TR-FRET, uHTS; Ubiquitin-conjugating enzyme E2 N (Homo sapiens), P61088; 0.47% of 330,000 active; inhibition, % at 20 µM; in the data active = inhibition above about 45%, passing the limit was not always enough
Target sequence (P61088 whole entry, looked up): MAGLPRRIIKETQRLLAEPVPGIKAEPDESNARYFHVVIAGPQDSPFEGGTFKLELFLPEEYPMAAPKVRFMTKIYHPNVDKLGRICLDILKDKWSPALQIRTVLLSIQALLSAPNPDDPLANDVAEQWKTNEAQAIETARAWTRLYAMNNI
CHOP UPR conf = activators of apoptotic CHOP UPR arm, confirmation, cell-based, CHO-CHOP luciferase reporter, single concentration | activation, % at 10 µM | shares compounds with CHOP UPR activ | 64% of 1,000 active | CHO-CHOP cells, CHOP-luciferase reporter luminescence; percent of tunicamycin response, DMSO as zero; in the data active = activation above about 33%;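 also: 0% = DMSO wells and 100% = tunicamycin 10 µg/mL wells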
Numbers without * were called inactive; / = no result given.

SMILES	XBP1 UPR activ	Apaf-1 inh	Mdm2 MdmX PPI	CHOP UPR activ	UBC13 polyUb	CHOP UPR conf
N#C/C(=C/c1ccc(O)c(O)c1)C(=O)NCc1ccc(Cl)cc1	12	6	27	103*	-34	22
Cc1cc(N/N=C/c2ccc(F)cc2)nc(-n2nc(C)cc2C)n1	17	23	13	73*	3	23
C/C=C/C(=O)Nc1cccc(C2=NOC3(C2)C[C@H](C(N)=O)N(C(=O)c2ccccc2C(=O)c2ccccc2)C3)c1 (stereo partly specified)	-1	7	6	0	52*	/
CCCn1c(CC)nc([N+](=O)[O-])c1S(=O)(=O)c1ccccc1	-6	8	30	104*	-7	71*
O=C1C(CSCc2ccccc2)NC(=S)N1c1ccccc1 (stereo unspecified)	1	-13	-17	52*	7	34*
COC(=O)/C=C1\C(=O)N(c2nc3ccc(OC)cc3s2)C(=S)N1c1ccc(F)cc1	14	-2	10	73*	-24	/
COc1ccc(C(=O)C[n+]2cc(-c3ccc(OC)cc3)n3c2CCCC3)cc1	-1	2	37	-1	1	/
CCOC(=O)N1CCN(C(=O)CN(c2ccc3c(c2)OCO3)S(C)(=O)=O)CC1	-1	-5	7	-1	4	/
Cc1ccccc1CN1C(=O)/C(=C\c2ccc(C(=O)NCCN3CCOCC3)cc2)Sc2ccccc21	-4	16	45	2	27	/
COc1ccc(-c2nc(NC(=O)Cn3c(=O)oc4ccccc43)sc2C)cc1	3	39	11	-3	-8	/
O=C(CCl)Nc1c2c(nn1-c1ccccc1)CSC2	-3	7	37	70*	-1	3
COc1ccc(C2Nc3ccccc3NC3=C2C(=O)CC(C)(C)C3)cc1O (stereo unspecified)	-5	6	26	/	-4	-1
COC(CNC(=O)c1cc(-c2ccncc2)nc2ccc(S(=O)(=O)N3CCOCC3)cc12)OC	1	-4	-16	0	-16	/
O=[N+]([O-])c1cc(O)c2ncccc2c1	13	32	44	109*	-40	88*
COc1ccc(NC(=O)CN(C)C(=O)c2cc(-c3ccc(Cl)cc3)nc3ccccc23)cc1	-3	13	30	2	-4	/
N#Cc1c(N)c(C(=O)c2ccccc2)n2c1CCC2	1	2	6	54*	-11	4
COc1cc(Cl)c(C)cc1NC(=O)CN1CCN(C(=O)C2CC2)CC1	-3	-21	36	-2	3	/
CC(C)(C)c1ccc2c(c1)OC(C(=O)N/N=C/c1ccc([N+](=O)[O-])o1)CO2 (stereo unspecified)	2	17	19	81*	-16	0
CN(c1ccccc1)S(=O)(=O)c1ccc(Cl)c(C(=O)NCC(c2ccco2)N2CCCC2)c1 (stereo unspecified)	-2	8	-2	0	-5	/
CCO/C=C1/C(=O)N(Cc2ccccc2)C(=O)c2ccccc21	-1	62*	-14	-2	-19	/
Oc1ccc(Nc2nc(-c3ccc4ccccc4c3)cs2)cc1	17	-12	-88	63*	19	30
CCN(CC)S(=O)(=O)c1ccc(C(=O)Nc2nnc(CSC)o2)cc1	0	-3	25	0	-2	/
Cc1ccc(/C=C/C(=O)NC2CCCCCCC2)o1	4	16	-5	125*	-6	3
CC1=CC(=O)C=C(C)C1=NOC(=O)c1cccc([N+](=O)[O-])c1	1	5	11	46*	-13	5
Cc1ccc(-c2csc3ncnc(SCC(=O)Nc4nnc(C)s4)c23)cc1	-3	11	-14	0	2	/
SMILES	XBP1 UPR activ	Apaf-1 inh	Mdm2 MdmX PPI	CHOP UPR activ	UBC13 polyUb	CHOP UPR conf
COC(=O)Cn1c(=NC(=O)c2ccc([N+](=O)[O-])s2)sc2cc(Br)ccc21	11	7	15	50*	-10	24
C#CCOCCOCCOCCNc1nc(N2CCOCC2)nc(N2CCN(C(=O)CCCCCCCCCCNC(=O)Cn3cc(CCCCCN)nn3)CC2)n1	-2	26	18	-2	28	/
O=C(CCc1ccccc1Cl)NC1CCCN(c2ccc(C(F)(F)F)cn2)C1 (stereo unspecified)	-5	6	17	0	-2	/
O=C1CC(c2ccccc2)CC(O)=C1C=Nc1ccc(Cl)cc1 (stereo unspecified)	26	-7	-4	43*	-8	29
O=C(NCCc1ccccc1)c1coc(=O)c(Br)c1	-8	-2	41	105*	1	73*
COc1ccc(Cc2nnc(SCC(=O)NCCc3ccccc3)o2)cc1	-2	-5	-13	-1	4	/
Cc1ccc(NS(=O)(=O)c2ccc(NC(=O)c3cccc(NC(=O)C(C)C)c3)cc2)cc1	-11	10	14	0	-5	/
Cc1ccc(C(=O)Oc2ccc(Cl)c3cccnc23)cc1[N+](=O)[O-]	22	8	20	81*	-11	65*
CCOC(=O)c1ccc(N=c2sc(C(=O)OC)cc(=O)n2CCCN2CCOCC2)cc1	-2	0	12	2	17	/
O=C(CN1C(=O)NC2(CCc3ccccc32)C1=O)Nc1ccc(Br)cc1F (stereo unspecified)	-2	-3	-15	-1	12	/
COC(=O)c1ccc(-c2ccc([C@H]3[C@H]4C=CC[C@@H](C)[C@@H]4C(=O)N3Cc3ccccc3)c(F)c2)cc1	0	18	39	2	-115	/
O=C(Cn1nc(CNc2ccc(Cl)cc2)[n+]2c1CCCCC2)c1ccc(Br)cc1	0	25	8	2	42	/
O=C(O)CC1NC(=S)N(c2ccccc2)C1=O (stereo unspecified)	-2	5	35	-1	2	/
S=C1SCN(CC2CC2)CN1CC1CC1	1	0	20	82*	-4	86*
CCOc1ccc(Nc2cc(C)nc(-n3nc(C)cc3C)n2)cc1	87*	20	44	105*	-4	15
OCC1(CCc2ccccc2)CCN(Cc2cccn2-c2cccnc2)CC1	-1	4	-18	1	2	/
O=C(CSCc1cccc(Cl)c1)N1CCN(Cc2ccc3c(c2)OCO3)CC1	0	25	-10	-1	-7	/
Cc1cc(C)cc(N2C(=O)CC(Sc3nnnn3-c3ccccc3)C2=O)c1 (stereo unspecified)	-5	-7	5	56*	13	28
C#CCOCCOCCOCCNc1nc(N2CCN(C(=O)[C@H]([C@@H](C)CC)n3cc([C@@H](N)CC(C)C)nn3)CC2)nc(N2CCN(C(=O)[C@H](Cc3cc4ccccc4[nH]3)n3cc([C@@H](N)CC(C)C)nn3)CC2)n1	-2	58*	6	0	40	/

Screening data as filed in PubChem.
